This passage reports viability and IC50 results from PMC10764114 (ACS Omega, 2023).

Each structure is given as a SMILES string.

In data set [1] the test system is U87-malignant glioma (ATCC-HTB-14). The data set can be described thus: MTT assay, cytotoxicity against U87-malignant glioma cells. The data set is classed as cell-based, human. Conditions: Homo sapiens, Glioma cell; for viability at 10 µM / viability at 40 µM / viability at 80 µM / viability at 100 µM / viability at 150 µM: read-out: % cell viability U87; for IC50: read-out: IC50 (μM ± SEM U87). In a few lines: (§1)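 Cells grown in DMEM (4.5 g/L glucose, 10% FBS, 1% penicillin/streptomycin) at 37 °C, 5% CO₂. Seeded at 1 × 10³ cells/well and left 24 h to adhere. Test compound added at 10, 40, 80, 100 or 150 μM for 48 h (text also states MTT added 24 h post-dosing). MTT in PBS added for 3 h, formazan dissolved in DMSO for 30 min, OD read at 550 nm, % viability calculated from absorbance.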
For orientation: Tetrazolium dyes change colour on reduction, which living cells bring about.

The nature of data set [2]: MTT assay, cytotoxicity against normal HEK293 cells. The data set is classed as cell-based, human. Particulars: human, HEK293 cells. The essentials:
as §1

In the case of `CC(C)Cc1ccc(C(C)C(=O)NN=Cc2ccc(OCC(=O)NN=Cc3ccc(F)cc3)cc2)cc1` (stereo not drawn) [5q, N′-(4-(2-(2-(4-Fluorobenzylidene)hydrazinyl)-2-oxoethoxy)benzylidene)-2-(4-isobutylphenyl)propanehydrazide], in data set [1], the viability at 10 µM is 183%, the viability at 40 µM worked out at 84%, the viability at 80 µM worked out at 81.7% and the viability at 100 µM was determined as 48.5%. In data set [1], the viability at 150 µM amounted to 40.5% and the IC50 is 46 ± 0.08 µM. In addition, in data set [2], the viability at 48 h, 10 μM is 27.5%; the viability at 48 h, 40 μM was determined as 25.4%; the viability at 48 h, 80 μM was determined as 19.9%; the viability at 48 h, 100 μM amounted to 19.7%. The viability at 48 h, 150 μM in data set [2] amounted to 17.8%.
As to `COc1ccc(C=NNC(=O)COc2ccc(C=NNC(=O)C(C)c3ccc(CC(C)C)cc3)cc2)cc1O` (stereo not drawn) [5n, N′-(4-(2-(2-(3-Hydroxy-4-methoxybenzylidene)hydrazinyl)-2-oxoethoxy)benzylidene)-2-(4-isobutylphenyl)propanehydrazide], in data set [1], the viability at 10 µM was found to be 165%, the viability at 40 µM was 85.3%, the viability at 80 µM stood at 61.1% and the viability at 100 µM was found to be 42.7%. In addition, in data set [1], the viability at 150 µM worked out at 33.2% and the IC50 was 40.18 ± 0.07 µM. In addition, in data set [2], the viability at 48 h, 10 μM is 38.1%; the viability at 48 h, 40 μM amounted to 28%; the viability at 48 h, 80 μM was found to be 24.8%; the viability at 48 h, 100 μM was found to be 16.9%. Moreover, the viability at 48 h, 150 μM in data set [2] worked out at 12.6%.
In the case of `CC(C)Cc1ccc(C(C)C(=O)NN=Cc2ccc(OCC(=O)NN=Cc3cc(Br)c(O)c(Br)c3)cc2)cc1` (stereo not drawn) [5i, N′-(4-(2-(2-(3,5-Dibromo-4-hydroxybenzylidene)hydrazinyl)-2-oxoethoxy)benzylidene)-2-(4-isobutylphenyl)propanehydrazide], in data set [1], the viability at 10 µM is 40.3%, the viability at 40 µM turned out to be 36.9%, the viability at 80 µM stood at 31.4% and the viability at 100 µM was determined as 29.9%. In addition, in data set [1], the viability at 150 µM worked out at 24.4% and the IC50 came out at 38.32 ± 0.1 µM. For the same compound, in data set [2], the viability at 48 h, 10 μM was 67.6%; the viability at 48 h, 40 μM was 57.4%; the viability at 48 h, 80 μM came to 55.7%; the viability at 48 h, 100 μM came out at 49.9%. The viability at 48 h, 150 μM in data set [2] stood at 43.8%.
With `CC(C)Cc1ccc(C(C)C(=O)NN=Cc2ccc(OCC(=O)NN=Cc3ccc(Br)cc3F)cc2)cc1` (stereo not drawn) [5j, N′-(4-(2-(2-(4-Bromo-2-fluorobenzylidene)hydrazinyl)-2-oxoethoxy)benzylidene)-2-(4-isobutylphenyl)propanehydrazide], in data set [1], the viability at 10 µM was 187%, the viability at 40 µM is 128%, the viability at 80 µM amounted to 94.2% and the viability at 100 µM is 93.1%. In addition, in data set [1], the viability at 150 µM was 78.6% and the IC50 turned out to be 43.71 ± 0.07 µM. In data set [2], the viability at 48 h, 10 μM came out at 44.5%; the viability at 48 h, 40 μM was 40.1%; the viability at 48 h, 80 μM worked out at 38.4%; the viability at 48 h, 100 μM was 36.8%. Besides, the viability at 48 h, 150 μM in data set [2] worked out at 26.3%.
`CC(C)Cc1ccc(C(C)C(=O)NN=Cc2ccc(OCC(=O)NN=Cc3ccccc3O)cc2)cc1` (stereo not drawn) [5r, N′-(4-(2-(2-(2-Hydroxybenzylidene)hydrazinyl)-2-oxoethoxy)benzylidene)-2-(4-isobutylphenyl)propanehydrazide]: in data set [1], the viability at 10 µM worked out at 109%, the viability at 40 µM was 81.4%, the viability at 80 µM came out at 72.8% and the viability at 100 µM turned out to be 45.5%. Also, in data set [1], the viability at 150 µM is 40.6% and the IC50 stood at 43.66 ± 0.04 µM. Further, in data set [2], the viability at 48 h, 10 μM worked out at 39%; the viability at 48 h, 40 μM turned out to be 33.6%; the viability at 48 h, 80 μM stood at 32%; the viability at 48 h, 100 μM was 26.1%. The viability at 48 h, 150 μM in data set [2] was determined as 25.1%.
With `COc1ccc(C=NNC(=O)COc2ccc(C=NNC(=O)C(C)c3ccc(CC(C)C)cc3)cc2)cc1OC` (stereo not drawn) [5l, N′-(4-(2-(2-(3,4-Dimethoxybenzylidene)hydrazinyl)-2-oxoethoxy)benzylidene)-2-(4-isobutylphenyl)propanehydrazide], in data set [1], the viability at 10 µM was 97%, the viability at 40 µM turned out to be 88.4%, the viability at 80 µM came out at 84.9% and the viability at 100 µM was 84.2%. In data set [1], the viability at 150 µM came to 79.7% and the IC50 was 72.83 ± 0.06 µM. Besides, in data set [2], the viability at 48 h, 10 μM worked out at 30.5%; the viability at 48 h, 40 μM is 28.1%; the viability at 48 h, 80 μM was found to be 25.9%; the viability at 48 h, 100 μM amounted to 24.9%. Moreover, the viability at 48 h, 150 μM in data set [2] came out at 24.2%.
As for `CCN(CC)c1ccc(C=NNC(=O)COc2ccc(C=NNC(=O)C(C)c3ccc(CC(C)C)cc3)cc2)cc1` (stereo not drawn) [5o, N′-(4-(2-(2-(4-(Diethylamino)benzylidene)hydrazinyl)-2-oxoethoxy)benzylidene)-2-(4-isobutylphenyl)propanehydrazide], in data set [1], the viability at 10 µM was determined as 146%, the viability at 40 µM is 122%, the viability at 80 µM was found to be 121% and the viability at 100 µM turned out to be 119%. In addition, in data set [1], the viability at 150 µM came out at 107% and the IC50 amounted to 119.7 ± 0.25 µM. Moreover, in data set [2], the viability at 48 h, 10 μM was determined as 49%; the viability at 48 h, 40 μM worked out at 42.9%; the viability at 48 h, 80 μM was found to be 37.7%; the viability at 48 h, 100 μM turned out to be 35.8%. Also, in data set [2], the viability at 48 h, 150 μM came out at 35.2%.
For the compound `CC(C)Cc1ccc(C(C)C(=O)NN=Cc2ccc(OCC(=O)NN=Cc3cccc4ccccc34)cc2)cc1` (stereo not drawn) [5t, 2-(4-Isobutylphenyl)-N′-(4-(2-(2-(naphthalen-1-ylmethylene)hydrazinyl)-2-oxoethoxy)benzylidene)propanehydrazide], in data set [1], the viability at 10 µM was found to be 179%, the viability at 40 µM is 169%, the viability at 80 µM was found to be 155% and the viability at 100 µM was 146%. In addition, in data set [1], the viability at 150 µM was found to be 140% and the IC50 was 86.74 ± 0.26 µM. In addition, in data set [2], the viability at 48 h, 10 μM was 68.7%; the viability at 48 h, 40 μM was 58.9%; the viability at 48 h, 80 μM stood at 51%; the viability at 48 h, 100 μM stood at 47.3%. The viability at 48 h, 150 μM in data set [2] came out at 43%.
Regarding `CC(C)Cc1ccc(C(C)C(=O)NN=Cc2ccc(OCC(=O)NN)cc2)cc1` (stereo not drawn) [compound 4, N′-(4-(2-Hydrazinyl-2-oxoethoxy)benzylidene)-2-(4-isobutylphenyl)propanehydrazide], in data set [1], the viability at 10 µM turned out to be 72.5%, the viability at 40 µM was 47.9%, the viability at 80 µM was found to be 41.6% and the viability at 100 µM came to 41.3%. In addition, in data set [1], the viability at 150 µM was 33.7% and the IC50 was found to be 59.9 ± 0.08 µM. Further, in data set [2], the viability at 48 h, 10 μM worked out at 29.1%; the viability at 48 h, 40 μM is 28.6%; the viability at 48 h, 80 μM stood at 28.2%; the viability at 48 h, 100 μM came to 26.3%. Besides, the viability at 48 h, 150 μM in data set [2] worked out at 9.96%.
Turning to `COc1cccc(C=NNC(=O)COc2ccc(C=NNC(=O)C(C)c3ccc(CC(C)C)cc3)cc2)c1` (stereo not drawn) [5p, 2-(4-Isobutylphenyl)-N′-(4-(2-(2-(3-methoxybenzylidene)hydrazinyl)-2-oxoethoxy)benzylidene)propanehydrazide], in data set [1], the viability at 10 µM was found to be 151%, the viability at 40 µM was 122%, the viability at 80 µM stood at 93.7% and the viability at 100 µM came to 93.7%. In data set [1], the viability at 150 µM is 93.5% and the IC50 is 90.68 ± 0.13 µM. In data set [2], the viability at 48 h, 10 μM was found to be 49.9%; the viability at 48 h, 40 μM is 49.4%; the viability at 48 h, 80 μM turned out to be 49.2%; the viability at 48 h, 100 μM was determined as 48.1%. Further, the viability at 48 h, 150 μM in data set [2] was 39.3%.
In the case of `COc1ccc(C=NNC(=O)COc2ccc(C=NNC(=O)C(C)c3ccc(CC(C)C)cc3)cc2)c(O)c1` (stereo not drawn) [5m, N′-(4-(2-(2-(2-Hydroxy-4-methoxybenzylidene)hydrazinyl)-2-oxoethoxy)benzylidene)-2-(4-isobutylphenyl)propanehydrazide], in data set [1], the viability at 10 µM worked out at 142%, the viability at 40 µM came to 138%, the viability at 80 µM is 34.5% and the viability at 100 µM turned out to be 134%. Besides, in data set [1], the viability at 150 µM is 128% and the IC50 turned out to be 150.5 ± 0.2 µM. For the same compound, in data set [2], the viability at 48 h, 10 μM was 26.2%; the viability at 48 h, 40 μM is 26.1%; the viability at 48 h, 80 μM turned out to be 24.2%; the viability at 48 h, 100 μM was 21.9%. The viability at 48 h, 150 μM in data set [2] came to 18.6%.
Regarding `CC(C)Cc1ccc(C(C)C(=O)NN=Cc2ccc(OCC(=O)NN=Cc3ccc(Cl)cc3Cl)cc2)cc1` (stereo not drawn) [5h, N′-(4-(2-(2-(2,4-Dichlorobenzylidene)hydrazinyl)-2-oxoethoxy)benzylidene)-2-(4-isobutylphenyl)propanehydrazide], in data set [1], the viability at 10 µM worked out at 50.2%, the viability at 40 µM came to 50.1%, the viability at 80 µM was found to be 48.8% and the viability at 100 µM was 46%. Also, in data set [1], the viability at 150 µM amounted to 43.6% and the IC50 is 120.1 ± 0.13 µM. In data set [2], the viability at 48 h, 10 μM was 84.1%; the viability at 48 h, 40 μM turned out to be 79.5%; the viability at 48 h, 80 μM amounted to 69.1%; the viability at 48 h, 100 μM stood at 68.3%. Further, the viability at 48 h, 150 μM in data set [2] worked out at 67.1%.

In general, viability refers to a read-out of living cells in per cent, often relative to untreated cells. As a reminder, the IC50 is the concentration that gives 50% inhibition.
